Test results taken from ChEMBL document CHEMBL1136930, “Doubly loaded cycloSaligenyl-pronucleotides - 5,5'-Bis-(cycloSaligenyl-2',3'-dideoxy-2',3'-didehydrothymidine monophosphates)” (J Med Chem, 2009).

Columns and labels:
[1] = system: Human immunodeficiency virus 1; assay: Antiviral activity against HIV1 in wild type human CEM cells assessed as virus-induced cytopathic effect after 4 to 5 days by microscopy; type: functional, organism-based, CCRF-CEM
In short: (§1)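 50% effective concentration against HIV in wild-type or thymidine kinase-deficient CEM T-lymphocytes, reported as the mean of two to three independent experiments.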

[2] = Chemical stability assessed as hydrolysis half life in aqueous phosphate buffer saline at pH 7.3 by HPLC analysis; type: physicochemical; conditions: for t1/2: buffer; for half-life: aqueous phosphate buffered saline
[3] = system: Human immunodeficiency virus 2; assay: Antiviral activity against HIV2 in thymidine kinase deficient human CEM cells assessed as virus-induced cytopathic effect after 4 to 5 days by microscopy; type: functional, organism-based, CCRF-CEM; in short: as §1
[4] = system: Human immunodeficiency virus 2; assay: Antiviral activity against HIV2 in wild type human CEM cells assessed as virus-induced cytopathic effect after 4 to 5 days by microscopy; type: functional, organism-based, CCRF-CEM; in short: as §1
[5] = system: CCRF-CEM; assay: (§2) Cytostatic activity against wild type human CEM cells; type: cell-based; conditions: ccrf-cem
In short: (§3)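 50% cytostatic concentration measured in wild-type CEM T-lymphocyte cultures.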

[6] = Chemical stability assessed as half life of hydrolysis in RPMI-1640 culture medium at pH 7.6 in presence 10% heat-inactivated fetal calf serum by HPLC analysis; type: physicochemical; conditions: cattle; for t1/2: serum
[7] = Chemical stability assessed as hydrolysis half life in aqueous phosphate buffer saline at pH 7.6 by HPLC analysis; type: physicochemical; conditions: for t1/2: buffer; for half-life: aqueous phosphate buffered saline
[8] = as §2; type: cell-based, CCRF-CEM; conditions: wild type CEM (CCRF-CEM) cells; in short: as §3
[9] = Chemical stability assessed as hydrolysis half life by HPLC analysis; type: physicochemical
[10] = Ratio of hydrolysis half life in aqueous phosphate buffer saline at pH 7.3 to hydrolysis half life in RPMI-1640 culture medium at pH 7.6 in presence 10% heat-inactivated fetal calf serum; type: ADME
[11] = Ratio of hydrolysis half life in RPMI-1640 culture medium at pH 7.6 in presence 10% heat-inactivated fetal calf serum to hydrolysis half life in aqueous phosphate buffer saline at pH 7.6; type: ADME; conditions: cattle
[12] = Human immunodeficiency virus 1, CCRF-CEM
[13] = Human immunodeficiency virus 2, CCRF-CEM

EC50 [3, 13] [µM] | SMILES | t1/2 [2] [h] | EC50 ([3]; ccrf-cem) [µM] | EC50 [1, 12] [µM] | EC50 [4, 13] [µM] | CC50 [8] [µM] | also measured
 | Cc1cn([C@H]2C=C[C@@H](COP3(=O)OCc4cc(-c5ccc6c(c5)COP(=O)(OC[C@@H]5C=C[C@H](n7cc(C)c(=O)[nH]c7=O)O5)O6)ccc4O3)O2)c(=O)[nH]c1=O (single isomer, unassigned; form 1) | 1 | 4.4 |  |  |  | EC50 ([1]; ccrf-cem): 0.46 µM; EC50 ([4]; ccrf-cem): 1.2 µM; CC50 [5]: 107 µM; t1/2 [6]: 0.6 h; t1/2 [7]: 0.4 h
29 | Cc1cn([C@H]2C=C[C@@H](CO)O2)c(=O)[nH]c1=O [STAVUDINE] |  |  | 0.56 | 0.79 | > 250 | 
 | Cc1cn([C@H]2C=C[C@@H](COP3(=O)OCc4cc(-c5ccccc5)ccc4O3)O2)c(=O)[nH]c1=O (some centres undefined) |  |  |  |  |  | half-life [9]: 3.1 h
 | Cc1cn([C@H]2C=C[C@@H](COP3(=O)OCc4cc(-c5cc6c(c(C(C)(C)C)c5)OP(=O)(OC[C@@H]5C=C[C@H](n7cc(C)c(=O)[nH]c7=O)O5)OC6)cc(C(C)(C)C)c4O3)O2)c(=O)[nH]c1=O (single isomer, unassigned; form 1) | 4.3 | 2.8 |  |  |  | EC50 ([1]; ccrf-cem): 0.81 µM; EC50 ([4]; ccrf-cem): 1.6 µM; CC50 [5]: 18 µM; t1/2 [6]: 7.9 h; t1/2 [7]: 3.9 h
> 50 | Cc1cc(-c2cc(C)c(O)c(CO)c2)cc(CO)c1O |  |  | 20 | > 50 | 96 | 
 | Cc1cn([C@H]2C=C[C@@H](COP3(=O)OCc4cccc(-c5cccc6c5OP(=O)(OC[C@@H]5C=C[C@H](n7cc(C)c(=O)[nH]c7=O)O5)OC6)c4O3)O2)c(=O)[nH]c1=O (some centres undefined) | 8.2 |  |  |  |  | 
 | Cc1cn([C@H]2C=C[C@@H](COP3(=O)OCc4cccc(-c5cccc6c5OP(=O)(OC[C@@H]5C=C[C@H](n7cc(C)c(=O)[nH]c7=O)O5)OC6)c4O3)O2)c(=O)[nH]c1=O (single isomer, unassigned; form 1) | 3.2 |  |  |  |  | 
 | Cc1cn([C@H]2C=C[C@@H](COP3(=O)OCc4cccc(-c5cccc6c5OP(=O)(OC[C@@H]5C=C[C@H](n7cc(C)c(=O)[nH]c7=O)O5)OC6)c4O3)O2)c(=O)[nH]c1=O (single isomer, unassigned; form 2) | 8.5 |  |  |  |  | 
6.9 | CC(C)(C)c1cc(-c2cc(CO)c(O)c(C(C)(C)C)c2)cc(CO)c1O |  |  | 7.9 | 7.9 | 20 | 
 | Cc1cn([C@H]2C=C[C@@H](COP3(=O)OCc4cc(-c5ccc6c(c5)COP(=O)(OC[C@@H]5C=C[C@H](n7cc(C)c(=O)[nH]c7=O)O5)O6)ccc4O3)O2)c(=O)[nH]c1=O (single isomer, unassigned; form 2) | 3.3 | 3.3 |  |  |  | EC50 ([1]; ccrf-cem): 0.47 µM; CC50 [5]: 78 µM; half-life [6]: 1 h; half-life [7]: 0.7 h
 | Cc1cn([C@H]2C=C[C@@H](COP3(=O)OCc4cc(-c5cc6c(c(C(C)(C)C)c5)OP(=O)(OC[C@@H]5C=C[C@H](n7cc(C)c(=O)[nH]c7=O)O5)OC6)cc(C(C)(C)C)c4O3)O2)c(=O)[nH]c1=O (single isomer, unassigned; form 3) | 5.3 | 2.6 |  |  |  | EC50 ([1]; ccrf-cem): 0.86 µM; EC50 ([4]; ccrf-cem): 2 µM; t1/2 [6]: 9.1 h; t1/2 [7]: 4.4 h
 | Cc1cccc2c1OP(=O)(OC[C@@H]1C=C[C@H](n3cc(C)c(=O)[nH]c3=O)O1)OC2 (some centres undefined) |  |  |  |  |  | half-life [9]: 15 h
 | Cc1cn([C@H]2C=C[C@@H](COP3(=O)OCc4cc(-c5ccc6c(c5)COP(=O)(OC[C@@H]5C=C[C@H](n7cc(C)c(=O)[nH]c7=O)O5)O6)ccc4O3)O2)c(=O)[nH]c1=O (some centres undefined) | 1.7 | 7.5 | 0.51 | 0.62 | 115 | Ratio [10]: 2; t1/2 [6]: 0.8 h; t1/2 [7]: 0.5 h
18 | OCc1cc(-c2ccc(O)c(CO)c2)ccc1O |  |  | 99 | 117 | > 250 | 
 | Cc1cn([C@H]2C=C[C@@H](COP3(=O)OCc4cc(-c5cc6c(c(C(C)(C)C)c5)OP(=O)(OC[C@@H]5C=C[C@H](n7cc(C)c(=O)[nH]c7=O)O5)OC6)cc(C(C)(C)C)c4O3)O2)c(=O)[nH]c1=O (single isomer, unassigned; form 2) | 4.7 | 3.2 |  |  |  | EC50 ([1]; ccrf-cem): 0.49 µM; EC50 ([4]; ccrf-cem): 1 µM; CC50 [5]: 19 µM; t1/2 [6]: 8 h; t1/2 [7]: 4.1 h

SMILES | EC50 [3, 13] [µM] | t1/2 [2] [h] | EC50 ([3]; ccrf-cem) [µM] | EC50 [1, 12] [µM] | EC50 [4, 13] [µM] | CC50 [8] [µM] | also measured
Cc1cn([C@H]2C=C[C@@H](COP3(=O)OCc4cc(-c5ccc(O)c(CO)c5)ccc4O3)O2)c(=O)[nH]c1=O (some centres undefined) | 3.7 |  |  | 0.73 | 0.91 | 82 | half-life [2]: 2.2 h; half-life [6]: 2.1 h; half-life [7]: 2 h
Cc1cc(-c2cc(C)c3c(c2)COP(=O)(OC[C@@H]2C=C[C@H](n4cc(C)c(=O)[nH]c4=O)O2)O3)cc2c1OP(=O)(OC[C@@H]1C=C[C@H](n3cc(C)c(=O)[nH]c3=O)O1)OC2 (some centres undefined) | 0.85 |  |  | 0.4 | 0.83 | 64 | half-life [2]: 2.2 h; half-life [6]: 2.3 h; half-life [7]: 2.3 h
Cc1cn([C@H]2C=C[C@@H](COP3(=O)OCc4cc(-c5cc6c(c(C(C)(C)C)c5)OP(=O)(OC[C@@H]5C=C[C@H](n7cc(C)c(=O)[nH]c7=O)O5)OC6)cc(C(C)(C)C)c4O3)O2)c(=O)[nH]c1=O (some centres undefined) | 2.9 |  |  | 0.88 | 1.3 | 20 | half-life [2]: 4.7 h; half-life [6]: 8.3 h; half-life [7]: 4.1 h; Ratio [11]: 2
